Five compounds from ChEMBL document CHEMBL1158816, “Meroterpenes from the ascidian Aplidium aff. densum” (J Nat Prod, 2005) can be followed below.

Structures are written as SMILES. In brackets after ≈: the same amount, converted by molar mass.

One assay concerns Micrococcus luteus. The assay is described as follows: Antimicrobial activity against Micrococcus luteus by broth dilution method. The format is functional. The procedure, abridged: (§1)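 Broth dilution per NCCLS guidelines; compounds in DMSO (at most 5% of total volume) incubated with bacteria (Institut Pasteur strains) in PB medium, 37 °C, 24 h with stirring. Growth read as optical density at 630 nm. Triplicate, averaged. Where growth was absent, medium plated on rich solid medium to tell bacteriostatic from bactericidal.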

The test system of a further assay is Escherichia coli. Kind of assay: Antimicrobial activity against Escherichia coli by broth dilution method. The format is functional. The procedure, abridged:
as §1
For orientation: Dilution methods test growth across graded concentrations, often in twofold steps.

A further assay deals with CCRF-CEM. The assay is described as follows: Cytotoxicity against human wild type CEM cells after 72 hrs. It counts as functional, cell-based. Summed up: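 CCRF-CEM (CEM-WT) acute lymphoblastic leukemia cells grown in RPMI 1640 with L-glutamine, 10% FCS, penicillin/streptomycin, 5% CO2, 37 °C. Serial dilutions in medium (10^-4 to 1 mg/mL) added to 2 × 10^5 cells/mL without medium renewal. Cells counted with a particle counter over time. IC50 taken at 72 h; triplicate, averaged.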

Regarding `CC1=CC2C(CC1)C(C)(C)OC21CC(=O)C=CC1=O` (configuration not stated) [CONIDIONE], the MIC in the assay with Micrococcus luteus and in the assay on Escherichia coli was greater than 2000 µM throughout.

`CC(C)=CCCC1(C)C=Cc2cc(O)ccc2O1` (configuration not stated) [CORDIACHROMENE A]: the IC50 with CCRF-CEM amounted to 30 µM. Further, the figures for the MIC against Micrococcus luteus and against Escherichia coli were 510 µM (≈ 125 µg/mL) and greater than 2000 µM, respectively.

`Cc1ccc2c(c1)-c1cc(O)ccc1OC2(C)C` [DIDEHYDROCONICOL]: the values for the MIC with Micrococcus luteus and with Escherichia coli were 510 µM (≈ 123 µg/mL) and greater than 2000 µM, respectively.

As for `CC1=C[C@@H]2c3cc(O)ccc3OC(C)(C)[C@@H]2CC1` [EPICONICOL], the IC50 in the assay on CCRF-CEM came to 60 µmol. Also, the MIC is 130 µM (≈ 31.8 µg/mL) against Micrococcus luteus and greater than 2000 µM against Escherichia coli.

Turning to `COC(C)(C)[C@H]1CCC(C)=C[C@H]1c1cc(O)ccc1O` [METHOXYCONIDIOL], the MIC against Micrococcus luteus and in the assay on Escherichia coli was greater than 2000 µM in each case.

The MIC is the lowest concentration found to suppress growth. High values mean a less susceptible organism, low ones a more susceptible organism.
